Experimental data from ChEMBL document CHEMBL4145666, “In Search of Selectivity in Inhibition of ADAM10” (ACS Med Chem Lett, 2018).
Calls of active or inactive are those of the source. No cut-off for these calls is given here.

Legend:
[1] = Elimination half life in CD-1 mouse brain at 10 mg/kg, ip by UPLC analysis; format: ADME, organism-based; conditions: read-out: beta t1/2
How it was run: (§1)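 Male CD-1 mice, 6–7 weeks old, about 30 g, fed and watered ad libitum. Single dose of 10 mg/kg ip or 25 mg/kg sc, given as 100 μL formulation; n = 3 per time point per route. At set times, blood was taken by cardiac puncture with heparinized syringes and spun to plasma. Brains were harvested after transcardiac saline perfusion, weighed and flash-frozen. Brain levels are in pmol/mg tissue.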

[2] = molecular target: Disintegrin and metalloproteinase domain-containing protein 17 (Homo sapiens, UniProt P78536); experiment: Inhibition of recombinant human C-terminal His6-tagged ADAM17 (Arg215 to Asn671 residues) expressed in baculovirus infected Sf21 cells using Mca-PLAQAV-Dpa-RSSSR-NH2 as substrate by fluorescence spectrophotometric method
Chain of Disintegrin and metalloproteinase domain-containing protein 17 (P78536 whole entry, the tested form may be a part): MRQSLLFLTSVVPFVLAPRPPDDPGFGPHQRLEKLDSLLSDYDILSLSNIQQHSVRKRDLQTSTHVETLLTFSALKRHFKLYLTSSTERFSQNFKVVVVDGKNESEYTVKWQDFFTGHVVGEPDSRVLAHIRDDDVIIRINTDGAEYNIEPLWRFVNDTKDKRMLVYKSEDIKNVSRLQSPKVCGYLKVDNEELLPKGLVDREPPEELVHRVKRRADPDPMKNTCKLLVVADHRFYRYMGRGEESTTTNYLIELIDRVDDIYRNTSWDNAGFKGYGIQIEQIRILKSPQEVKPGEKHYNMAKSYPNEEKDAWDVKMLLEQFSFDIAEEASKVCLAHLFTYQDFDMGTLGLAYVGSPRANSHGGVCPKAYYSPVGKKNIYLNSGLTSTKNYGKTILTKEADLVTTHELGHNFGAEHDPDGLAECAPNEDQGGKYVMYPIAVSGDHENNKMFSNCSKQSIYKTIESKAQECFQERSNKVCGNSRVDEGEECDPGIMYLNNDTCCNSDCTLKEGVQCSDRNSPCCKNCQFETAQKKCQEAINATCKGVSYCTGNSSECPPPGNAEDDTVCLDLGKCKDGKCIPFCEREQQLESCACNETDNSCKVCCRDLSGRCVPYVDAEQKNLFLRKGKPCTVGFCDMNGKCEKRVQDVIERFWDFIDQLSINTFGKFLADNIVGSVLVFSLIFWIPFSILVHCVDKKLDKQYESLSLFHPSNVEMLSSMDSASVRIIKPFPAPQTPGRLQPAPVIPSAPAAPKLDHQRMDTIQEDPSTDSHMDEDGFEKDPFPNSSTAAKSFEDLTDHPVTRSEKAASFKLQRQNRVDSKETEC
How it was run: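 Enzymes and their substrates were obtained as in earlier work, and inhibition was run by a previously reported protocol. Ki values were measured in triplicate.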

[3] = AUC (0 to infinity) in CD-1 mouse brain assessed per mg tissue at 10 mg/kg, ip by UPLC analysis; format: ADME, organism-based; design: dose 10 mg/kg, route intraperitoneal, time infinity; conditions: in vivo; how it was run: as §1
[4] = Elimination half life in CD-1 mouse brain at 25 mg/kg, sc by UPLC analysis; format: ADME, organism-based; conditions: read-out: beta t1/2; how it was run: as §1
[5] = Primary phase half life in CD-1 mouse brain at 10 mg/kg, ip by UPLC analysis; format: ADME, organism-based; conditions: read-out: alphat1/2; how it was run: as §1
[6] = molecular target: Matrix metalloproteinase-9 (Homo sapiens) (UniProt P14780); experiment: Inhibition of recombinant human MMP9 catalytic domain (Phe107 to Pro449 residues) expressed in Escherichia coli using MOCAc-Pro-Leu-Gly-Leu-A2pr(Dnp)-Ala-Arg-NH2 as substrate at 10 uM by fluorescence spectrophotometric method relative to control
Chain of Matrix metalloproteinase-9 (Homo sapiens) (P14780 whole entry, the tested form may be a part): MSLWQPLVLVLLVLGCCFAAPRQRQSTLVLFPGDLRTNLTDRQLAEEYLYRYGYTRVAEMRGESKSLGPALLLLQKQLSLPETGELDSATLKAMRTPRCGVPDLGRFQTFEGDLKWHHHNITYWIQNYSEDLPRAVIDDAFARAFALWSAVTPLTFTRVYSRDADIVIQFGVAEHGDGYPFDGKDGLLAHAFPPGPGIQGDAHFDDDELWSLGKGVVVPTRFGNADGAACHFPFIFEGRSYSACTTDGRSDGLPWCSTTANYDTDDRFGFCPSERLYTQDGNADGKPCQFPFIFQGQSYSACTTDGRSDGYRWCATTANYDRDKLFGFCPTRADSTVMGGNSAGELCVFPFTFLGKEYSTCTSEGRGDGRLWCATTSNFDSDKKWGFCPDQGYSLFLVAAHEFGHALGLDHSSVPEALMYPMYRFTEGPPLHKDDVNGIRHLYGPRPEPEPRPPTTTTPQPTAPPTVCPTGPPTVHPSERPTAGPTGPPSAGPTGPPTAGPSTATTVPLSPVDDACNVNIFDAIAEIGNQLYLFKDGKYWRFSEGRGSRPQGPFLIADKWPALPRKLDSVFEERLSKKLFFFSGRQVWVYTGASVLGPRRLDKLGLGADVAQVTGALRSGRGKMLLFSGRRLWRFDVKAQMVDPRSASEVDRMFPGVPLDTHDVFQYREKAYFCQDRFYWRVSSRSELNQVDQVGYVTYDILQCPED
How it was run: (§2)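 Single inhibitor concentration of 10 μM, reported as percent inhibition. Enzymes and substrates as in earlier work, with inhibition run by a previously reported protocol.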

[7] = molecular target: Matrix metalloproteinase-14 (Homo sapiens) (UniProt P50281); experiment: Inhibition of recombinant human MMP14 catalytic domain (89 to 265 residues) expressed in Escherichia coli using MOCAc-Pro-Leu-Gly-Leu-A2pr(Dnp)-Ala-Arg-NH2 as substrate at 10 uM by fluorescence spectrophotometric method relative to control; how it was run: as §2
[8] = Primary phase half life in CD-1 mouse plasma at 25 mg/kg, sc by UPLC analysis; format: ADME, organism-based; conditions: read-out: alphat1/2; how it was run: as §1
[9] = AUC (0 to infinity) in CD-1 mouse brain assessed per mg tissue at 25 mg/kg, sc by UPLC analysis; format: ADME, organism-based; design: dose 25 mg/kg, route subcutaneous, time infinity; conditions: in vivo; how it was run: as §1
[10] = Primary phase half life in CD-1 mouse brain at 25 mg/kg, sc by UPLC analysis; format: ADME, organism-based; conditions: read-out: alphat1/2; how it was run: as §1
Mus musculus = experiment: Time at which plasma concentration stays above in-vitro Ki for ADAM10 in CD-1 mouse at 10 mg/kg, ip by UPLC analysis; format: ADME, organism-based; conditions: in vivo; how it was run: as §1
[11] = molecular target: T1, Interstitial collagenase (Homo sapiens) (UniProt P03956); experiment: Inhibition of recombinant human MMP1 catalytic domain (Phe100 to Gln268 residues) expressed in Escherichia coli at 10 uM using McaKPLGL-Dpa-AR-NH2 as substrate by fluorescence spectrophotometric method; how it was run: as §2
T1 sequence (whole entry): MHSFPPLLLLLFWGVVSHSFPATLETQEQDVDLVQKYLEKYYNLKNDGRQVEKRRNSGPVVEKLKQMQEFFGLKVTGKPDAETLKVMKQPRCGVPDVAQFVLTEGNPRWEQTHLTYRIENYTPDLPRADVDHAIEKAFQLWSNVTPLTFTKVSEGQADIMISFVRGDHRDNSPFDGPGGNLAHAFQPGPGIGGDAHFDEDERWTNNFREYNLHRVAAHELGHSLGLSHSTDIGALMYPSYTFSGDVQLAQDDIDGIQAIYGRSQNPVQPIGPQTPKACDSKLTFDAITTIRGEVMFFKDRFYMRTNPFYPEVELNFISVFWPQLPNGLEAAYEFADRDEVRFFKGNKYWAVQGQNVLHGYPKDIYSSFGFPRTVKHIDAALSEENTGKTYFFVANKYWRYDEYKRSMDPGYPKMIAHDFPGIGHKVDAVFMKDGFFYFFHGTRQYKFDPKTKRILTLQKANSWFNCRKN

[12] = molecular target: T2, Matrilysin (Homo sapiens) (UniProt P09237); experiment: Inhibition of recombinant human MMP7 expressed in Escherichia coli using MOCAc-Pro-Leu-Gly-Leu-A2pr(Dnp)-Ala-Arg-NH2 as substrate at 10 uM by fluorescence spectrophotometric method; how it was run: as §2
T2 sequence (whole entry): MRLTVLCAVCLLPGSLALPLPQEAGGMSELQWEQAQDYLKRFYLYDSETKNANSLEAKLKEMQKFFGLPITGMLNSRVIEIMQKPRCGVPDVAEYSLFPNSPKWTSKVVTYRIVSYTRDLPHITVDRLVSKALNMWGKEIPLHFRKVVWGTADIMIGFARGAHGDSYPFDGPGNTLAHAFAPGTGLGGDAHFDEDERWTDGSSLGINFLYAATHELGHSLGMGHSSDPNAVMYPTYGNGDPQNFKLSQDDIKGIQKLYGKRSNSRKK

[13] = Primary phase half life in CD-1 mouse plasma at 10 mg/kg, ip by UPLC analysis; format: ADME, organism-based; conditions: read-out: alphat1/2; how it was run: as §1
[14] = AUC (0 to last) in CD-1 mouse brain assessed per mg tissue at 10 mg/kg, ip by UPLC analysis; format: ADME, organism-based; conditions: in vivo; how it was run: as §1

With `O=C(NO)[C@H]1C[C@H](OC(=O)N2CCCC2)CC[C@@H]1C(=O)N1CCC(c2ccccc2)CC1` the half-life [1] was 204 min, the Ki [2] was 900 nM and the AUC [3] was 14 pmol·min/mg. The half-life [4] was 630 min, the half-life [5] was 28.8 min and the inhibition [6] was 25%. For the same compound, the inhibition [7] was 19%, the half-life [8] was 15.4 min and the AUC [9] was 77 pmol·min/mg. The half-life [10] was 11.4 min, the Time (Mus musculus) was 6 h and the inhibition [11] was “inactive”. The inhibition [12] was “inactive”, the half-life [13] was 12.4 min and the AUClast [14] was 12.1 pmol·min.
